Compounds with a hit are over-represented: about 3.1% of the library has one in this group of screens.
KCNQ1 block: inhibitors of human KCNQ1 potassium channel; P51787; CHO-K1 KCNQ1, FluxOR thallium flux fluorescence; hits give high values; B-score at 10 µM; actives 1.3% (n = 310,000);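 active means compounds whose thallium flux B-score, printed positive for inhibition, exceeds three library SD while starting fluorescence stays within three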;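 further: channel opened by potassium depolarization with thallium stimulus after 20 min compound exposure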
KCNK3 inh: human KCNK3 channel inhibition, primary screen; O14649; CHO-KCNK3 thallium flux, FluxOR fluorescence; hits give low values; B-score at 10 µM; actives 0.84% (n = 340,000);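 active means B-score under library mean minus 4 SD, starting fluorescence ratio at most library mean plus 5 SD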;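 further: more negative B-score means stronger inhibition of thallium flux through KCNK3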
KCNQ1 pot: human KCNQ1 channel potentiation or activation; P51787; CHO-K1 KCNQ1, thallium flux FluxOR fluorescence; hits give high values; B-score at 10 µM; actives 0.35% (n = 310,000); AID 2648;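 active means fluorescence ratio B-score, a plate-corrected score, at least three library SD, with initial intensity B-score within 5 SD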
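Medium – assay buffer, equal DMSO in all wells · Material – CHO-K1 cell line with stable KCNQ1 potassium channel expression · Signal – kinetic FluxOR thallium fluorescence, 10-s 1-Hz baseline, 110-s post-stimulus read · Compound – single concentration per compound, DMSO matched to controls · Schedule – 37 °C overnight plating, 90-min dark dye load, 20-min compound pretreatment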
hERG rescue: shields human hERG channel from block by proarrhythmic agents; Q12809; activation (rescue from dofetilide block), less the hit threshold, % at 10 µM; actives 0.51% (n = 310,000); CHO-hERG, FluxOR thallium flux, dofetilide IC70 present;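 active means activation above the mean of controls blocked by dofetilide plus 5 SD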;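 further: thallium influx through hERG after potassium depolarization seen as dye fluorescence rise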
KCNK9 block: inhibitors of human KCNK9 two-pore domain potassium channel | B-score at 10 µM | AID 488922 | HEK293 KCNK9, FluxOR thallium flux fluorescence; hits give low values | actives 1.2% (n = 310,000);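 active means ratio B-score over 3 SD below the library mean, with starting fluorescence within 5 SD of its mean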;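 further: negative B-score means less thallium flux so channel inhibition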
KCNK9 block conf: human KCNK9 inhibitor confirmation. HEK293 KCNK9 cells, FluxOR thallium flux fluorescence. inhibition, % at 10 µM. shares compounds with KCNK9 block. actives 43% (n = 4,900);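 active means thallium signal inhibited by more than 5 SD of the compound-free buffer control wells, on both duplicate plates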;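 further: 0% = assay buffer control wells without compound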
Kir21 sel: tests whether KCNK9 modulators also affect mouse Kir2.1; shares compounds with KCNK9 block; Kir2.1 cells, FluxOR thallium flux fluorescence; inhibition, % at 10 µM; actives 4% (n = 4,900);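 active means thallium signal drop more than 5 SD beyond the mean of the no-compound control wells, seen in both duplicate plates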;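 further: signal is fluorescence rise after thallium addition divided by baseline fluorescence; plate controls were assay buffer only for no effect and full block by chlorpromazine control for full effect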
KCNK9 uninduced: non-induced cell nonspecific activity of KCNK9 modulators; non-induced KCNK9-HEK293, FluxOR thallium flux; shares compounds with KCNK9 block; AID 492997; actives 40% (n = 4,900); inhibition, % at 10 µM;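 active means thallium signal drop beyond 5 SD of the untreated control mean, on both duplicate plates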;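 further: plate controls were buffer only IC0 wells for no effect and SID17386958 at its maximal inhibitory level for full effect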
* marks the source's active call; other numbers are inactive results.

Results for CCOc1ccccc1OCC(=O)Nc1ccc(Cl)cc1C(=O)c1ccccc1 ?
KCNQ1 block: 6*; KCNK3 inh: inactive; KCNQ1 pot: inactive; hERG rescue: -6; KCNK9 block: inactive

What do the screens show for `O=C1/C(=C\c2ccc(Cl)c(Cl)c2)N2CCC1CC2`?
KCNQ1 block: inactive; KCNK3 inh: inactive; KCNQ1 pot: inactive; hERG rescue: -9; KCNK9 block: inactive; KCNK9 block conf: inactive; Kir21 sel: inactive; KCNK9 uninduced: inactive

What do the screens show for `CCN(CCCl)c1cc(CN(C)C)cc(NC(=O)c2ccc(C(=O)Nc3cc(CN(C)C)cc(N(CC)CCCl)c3)cc2)c1`?
KCNK3 inh: inactive

How did CCOC(=O)C1(c2ccccc2)CCN(CCc2ccc(NC(=O)CCC(=O)O)cc2)CC1 do in these assays?
KCNK3 inh: inactive

Results for COc1cc2[nH]c(C(=O)N3CCC4(CC3)OCCO4)cc2c(OC)c1OC ?
KCNQ1 block: inactive; KCNK3 inh: inactive; KCNQ1 pot: inactive; hERG rescue: -8; KCNK9 block: inactive

What do the screens show for `Cc1noc(C)c1CSCC(=O)Nc1ccc(C#N)c(Cl)c1`?
KCNK3 inh: inactive

How did COCCCn1c(N)c(C(=O)OCCOC)c2nc3ccccc3nc21 do in these assays?
KCNQ1 block: inactive; KCNK3 inh: inactive; KCNQ1 pot: inactive; hERG rescue: -4; KCNK9 block: inactive

How did CC/C(=N\NC(=O)c1ccccc1)c1c(O)n(C2CCCCC2)c(=O)[nH]c1=O do in these assays?
KCNQ1 block: 7*; KCNK3 inh: inactive; KCNQ1 pot: inactive; hERG rescue: -14; KCNK9 block: inactive

Results for CCOC(=O)C1(c2ccccc2)CCN(CCC(C#N)(c2ccccc2)c2ccccc2)CC1 ?
KCNQ1 block: 6*; KCNK3 inh: inactive; KCNQ1 pot: inactive; hERG rescue: -11; KCNK9 block: -8.2*; KCNK9 block conf: 40%*; Kir21 sel: inactive; KCNK9 uninduced: 38%*

Results for CC[C@@H](O)C[C@H]1CCC[C@@]2(C[C@@H]3OC(=O)/C=C/[C@@](C)(O)[C@@H](O)[C@H](C)[C@@H](O)[C@H](OC4CCC(N(C)C)C(C)O4)[C@@H](O)[C@](C)(O)CCCCC/C=C/[C@@H]4CC(C)(C)O[C@@]4(O)C[C@H](O2)[C@H]3C)O1 (stereo partly specified) ?
KCNK3 inh: inactive

What do the screens show for `CCCC[C@@H](C)C[C@@H](C)C(=O)N(C)[C@@H](CC(C)C)C(=O)N[C@H](C(=O)N(C)[C@H](C(=O)N1C[C@@H](O)C[C@H]1C(=O)N1C(=O)C=C[C@@H]1C)C(C)C)C(C)OC(C)=O` (stereo partly specified)?
KCNK3 inh: inactive

Results for O=C(Nc1ccccc1)N1Cc2ccccc2-n2nncc2C1 ?
KCNK3 inh: inactive

Results for O=C1NC(=O)C2(Cc3ccccc3N3CCCC32)C(=O)N1c1ccccc1 (stereo unspecified) ?
KCNQ1 block: inactive; KCNK3 inh: inactive; KCNQ1 pot: inactive; hERG rescue: -15; KCNK9 block: inactive

What do the screens show for `Cc1cc(O)c(CN2CC=C(c3ccccc3)CC2)cc1C(C)C`?
KCNQ1 block: inactive; KCNK3 inh: inactive; KCNQ1 pot: inactive; hERG rescue: -9; KCNK9 block: inactive; KCNK9 block conf: inactive; Kir21 sel: inactive; KCNK9 uninduced: inactive

Results for CN1C(=O)C(=Cc2ccccc2OCc2ccccc2Cl)C(=O)N(C)C1=O ?
KCNQ1 block: inactive; KCNK3 inh: inactive; KCNQ1 pot: inactive; hERG rescue: -8; KCNK9 block: inactive

How did O=C(c1ccco1)c1cn(Cc2ccc(Cl)cc2)c2ccccc12 do in these assays?
KCNQ1 block: inactive; KCNK3 inh: inactive; KCNQ1 pot: inactive; hERG rescue: -16; KCNK9 block: -8.7*; KCNK9 block conf: 56%*; Kir21 sel: inactive; KCNK9 uninduced: 37%*

How did NC(=Nc1ccccc1)NN=Cc1c[nH]c2ccccc12 do in these assays?
KCNK3 inh: inactive

Results for O=C(c1ccccc1)C(CN1CCCC1)c1ccccc1 (stereo unspecified) ?
KCNQ1 block: inactive; KCNK3 inh: inactive; KCNQ1 pot: inactive; hERG rescue: -7; KCNK9 block: inactive

What do the screens show for `CC1(C)C(C(=O)N2CCN(c3ccc(Cl)cc3)CC2)C1(C)C`?
KCNQ1 block: inactive; KCNK3 inh: inactive; KCNQ1 pot: inactive; hERG rescue: -7; KCNK9 block: inactive

How did CCCCNC(=O)c1c(N)n(CCCOC)c2nc3ccccc3nc12 do in these assays?
KCNQ1 block: inactive; KCNK3 inh: inactive; KCNQ1 pot: inactive; hERG rescue: -28; KCNK9 block: -8.7*; KCNK9 block conf: inactive; Kir21 sel: inactive; KCNK9 uninduced: inactive

What do the screens show for `CC(=NCCN1CCCCC1)c1c(O)n(-c2ccccc2)c(=O)[nH]c1=O`?
KCNQ1 block: inactive; KCNK3 inh: inactive; KCNQ1 pot: inactive; hERG rescue: -10; KCNK9 block: inactive; KCNK9 block conf: inactive; Kir21 sel: inactive; KCNK9 uninduced: inactive

Results for CC1C(=O)OC2CCN3CC4OC4(COC(=O)C(C)(O)C1(C)O)C23 (stereo unspecified) ?
KCNK3 inh: inactive

What do the screens show for `O=c1[nH]c(=S)n(CCC2=CCCCC2)c(O)c1C=NC1CCN(Cc2ccccc2)CC1`?
KCNQ1 block: 7*; KCNK3 inh: inactive; KCNQ1 pot: inactive; hERG rescue: -23; KCNK9 block: inactive

Results for O=C(c1ccccc1F)c1cn(Cc2ccc(F)cc2)c2ccccc12 ?
KCNQ1 block: inactive; KCNK3 inh: inactive; KCNQ1 pot: inactive; hERG rescue: -6; KCNK9 block: -8.7*; KCNK9 block conf: 50%*; Kir21 sel: inactive; KCNK9 uninduced: 34%*

Source: PubChem
